“And” between values parts separate entries of the source, which are not always exact repeats. Equal values may be shown once.
Tests used:
P388 [1] = assay: Optimal dose required for antitumor activity against P-388 murine leukemia cells in mice.; format: functional, Mus musculus
Outline: (§1)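 P-388 ascites leukemia, 10⁶ cells implanted ip in female CDF₁ mice. Six mice per dose, with 10 saline-injected controls. A six-mouse mitomycin C group was run at each dose in the same experiment. % T/C = median survival time treated/control × 100 at the optimal dose. MED is the lowest dose giving T/C ≥ 125.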

[2] = Partition coefficient (logP); format: physicochemical; details: octanol/water
[3] = Therapeutic ratio as optimal dose/minimal effective dose; format: ADME; details: mouse, p388; read-out: TR
P388 [4] = assay: Maximum % T/C with mitomycin C against P-388 murine leukemia cells in mice.; format: functional, Mus musculus; outline: as §1
P388 [5] = assay: Maximum % T/C against P-388 murine leukemia cells in mice.; format: functional, Mus musculus; outline: as §1
P388 [6] = assay: Minimum effective dose required for antitumor activity against P-388 murine leukemia cells; format: functional; details: Mus musculus, read-out: MED; outline: as §1
P388 [7] = assay: Leukopenia % change in WBC at optimal dose on 3rd day.; format: functional, Mus musculus
L1210 [8] = assay: Minimum effective dose required for antitumor activity against L-1210 leukemia cells in mice.; format: functional; details: Mus musculus, read-out: MED
Outline: (§2)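 L-1210 leukemia in mice, run by the standard NCI protocol with one dose on day 1. % T/C is based on survival. Repeated assays are reported as both values.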

L1210 [9] = assay: Maximum % T/C against L-1210 leukemia cells in mice.; format: functional, Mus musculus; outline: as §2
L1210 [10] = assay: Optimal dose required for antitumor activity L-1210 leukemia cells in mice.; format: functional, Mus musculus; outline: as §2
B16 [11] = assay: (§3) Median survival time (% T/C) after ip administration in B-16 melanoma in mice (dose mg/kg/day); format: functional, Mus musculus
Outline: (§4)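 B-16 melanoma in mice, run by the standard NCI protocol. Drug given ip on days 1, 4 and 7, ten mice per dose. Read-outs were median survival time as % T/C of controls and average body-weight change in g.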

B16 [12] = assay: Average weight change after ip administration of in B-16 melanoma in mice (dose mg/kg/day); format: functional, Mus musculus; outline: as §4
B16 [13] = assay: (§5) Average weight change after ip administration in B-16 melanoma in mice (dose mg/kg/day); format: functional, Mus musculus; outline: as §4
B16 [14] = assay: as §5; format: functional, Mus musculus; outline: as §4; remark: listed apart in the source
B16 [15] = assay: as §3; format: functional, Mus musculus; outline: as §4; remark: listed apart in the source
B16 [16] = assay: as §3; format: functional; outline: as §4
B16 [17] = assay: Tumor free survivors on 45th day after ip administration of in B-16 melanoma in mice (dose mg/kg/day); 0
B16 [18] = assay: Tumor free survivors on 45th day after ip administration in B-16 melanoma in mice (dose mg/kg/day); 0
B16 [19] = assay: as §3; format: functional; outline: as §4; remark: listed apart in the source
B16 [20] = assay: Average weight change after ip administration inB-16 melanoma in mice (dose mg/kg/day); format: functional, Mus musculus
Outline: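 Mice bearing B-16 melanoma were tested under the standard NCI protocol at Arthur D. Little. Compound was injected ip on days 1, 4 and 7, with ten mice per dose. Average body-weight change is reported in g. Alongside it, median survival time was given as % T/C and cures as tumor-free survivors on day 45.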

| SMILES | Dose (P388 [1]) | logP [2] | selectivity ratio [3] | T/C (P388 [4]) | T/C (P388 [5]) | minimal effective dose (P388 [6]) | Change in WBC (P388 [7]) | minimal effective dose (L1210 [8]) | T/C (L1210 [9]) | Dose (L1210 [10]) | T/C (B16 [11]) | Average weight change (B16 [12]) | Average weight change (B16 [13]) | Average weight change (B16 [14]) | T/C (B16 [15]) | T/C (B16 [16]) | Cures (B16 [17]) | Cures (B16 [18]) | T/C (B16 [19]) | Average weight change (B16 [20]) |
| --- | --- | --- | --- | --- | --- | --- | --- | --- | --- | --- | --- | --- | --- | --- | --- | --- | --- | --- | --- | --- |
| COC12[C@@H]3N[C@@H]3CN1C1=C(C(=O)C(NCCc3ccccc3)=C(C)C1=O)[C@@H]2COC(N)=O (stereo not given in full) | 25.6 mg/kg | 2.48 | 16 | 194% |  |  |  |  |  |  |  |  |  |  |  |  |  |  |  |  |
| COC12[C@@H]3N[C@@H]3CN1C1=C(C(=O)C(NCCc3ccc(O)c(O)c3)=C(C)C1=O)[C@@H]2COC(N)=O (stereo not given in full) | 12.8 mg/kg |  | 1 | 233% | 139% | 12.8 mg/kg |  |  |  |  |  |  |  |  |  |  |  |  |  |  |
| COC12[C@@H]3N[C@@H]3CN1C1=C(C(=O)/C(=N/CCO)C(C)=C1O)[C@@H]2COC(N)=O (stereo not given in full) | 25.6 mg/kg | -0.81 | 16 | 228% | 228% | 1.6 mg/kg | -38% |  |  |  |  |  |  |  |  |  |  |  |  |  |
| COC12[C@@H]3N[C@@H]3CN1C1=C(C(=O)/C(=N/CCF)C(C)=C1O)[C@@H]2COC(N)=O (stereo not given in full) | 6.4 mg/kg | 0.18 | 16 | 268% | >316% | 0.4 mg/kg |  |  |  |  |  |  |  |  |  |  |  |  |  |  |
| COC(C/N=C1/C(=O)C2=C(C(O)=C1C)N1C[C@H]3N[C@H]3C1(OC)[C@H]2COC(N)=O)OC (stereo not given in full) | 6.4 mg/kg |  | 8 | 224% | 200% | 0.8 mg/kg | -44% | 6 mg/kg | 151% | 24 mg/kg |  |  |  |  |  |  |  |  |  |  |
| COC12[C@@H](COC(N)=O)C3=C(C(O)=C(C)/C(=N\CCS)C3=O)N1C[C@@H]1[C@H]2N1C (stereo not given in full) | 25.6 mg/kg |  | 8 | 268% | 179% | 3.2 mg/kg |  | 12 mg/kg | 129% | 48 mg/kg |  |  |  |  |  |  |  |  |  |  |
| CCSCC/N=C1/C(=O)C2=C(C(O)=C1C)N1C[C@H]3N[C@H]3C1(OC)[C@H]2COC(N)=O (stereo not given in full) | 12.8 mg/kg | 1.66 | 8 | 268% | 205% | 1.6 mg/kg |  | 12 mg/kg | 141% | 24 mg/kg | 190% and 175% and 144% | -1.7 g | -1.2 g and -0.8 g |  |  |  |  |  |  |  |
| COC12[C@@H](COC(N)=O)C3=C(C(=O)C(C)=C(NCCCl)C3=O)N1C[C@@H]1[C@H]2N1C (stereo not given in full) | 51.2 mg/kg |  | 8 | >300% |  |  |  |  |  |  |  |  |  |  |  |  |  |  |  |  |
| COC12[C@@H]3N[C@@H]3CN1C1=C(C(=O)C(NCCCl)=C(C)C1=O)[C@@H]2COC(N)=O (stereo not given in full) | 12.8 mg/kg | 0.74 | 8 | 245% |  |  | -7% |  |  |  |  |  |  |  |  |  |  |  |  |  |
| COC12[C@@H]3N[C@@H]3CN1C1=C(C(=O)/C(=N/CCS)C(C)=C1O)[C@@H]2COC(N)=O (stereo not given in full) | 12.8 mg/kg | 0.63 | 64 | 181% | 313% | 0.2 mg/kg | -35% | 1.6 mg/kg | 168% | 9.6 mg/kg | 218% |  | -0.5 g | -0.5 g | 190% |  |  |  |  |  |
| COC12[C@@H]3N[C@@H]3CN1C1=C(C(=O)/C(=N/CCN3CCOCC3)C(C)=C1O)[C@@H]2COC(N)=O (stereo not given in full) | 25.6 mg/kg |  | 4 | 211% | 150% | 6.4 mg/kg |  | 48 mg/kg | 132% | 96 mg/kg |  |  |  |  |  |  |  |  |  |  |
| CCN1CCCC1C/N=C1/C(=O)C2=C(C(O)=C1C)N1C[C@H]3N[C@H]3C1(OC)[C@H]2COC(N)=O (stereo not given in full) | 12.8 mg/kg |  | 16 | 211% | 217% | 0.8 mg/kg | -29% |  |  |  |  |  |  |  |  |  |  |  |  |  |
| CCSCC/N=C1/C(=O)C2=C(C(O)=C1C)N1C[C@@H]3[C@@H](N3C)C1(OC)[C@H]2COC(N)=O (stereo not given in full) | 25 mg/kg |  | 4 | 322% | 200% | 6.4 mg/kg |  | 24 mg/kg | 143% | 48 mg/kg |  |  |  |  |  |  |  |  |  |  |
| COC12[C@@H]3N[C@@H]3CN1C1=C(C(=O)/C(=N/CCN3CCCC3)C(C)=C1O)[C@@H]2COC(N)=O (stereo not given in full) | 12.8 mg/kg |  | 32 | 211% | 194% | 0.4 mg/kg | -64% | 5 mg/kg | 125% | 5 mg/kg |  |  |  |  |  |  |  |  |  |  |
| COC12[C@@H]3N[C@@H]3CN1C1=C(C(=O)/C(=N/CCc3ccc(O)cc3)C(C)=C1O)[C@@H]2COC(N)=O (stereo not given in full) | 25.6 mg/kg |  | 16 | 288% | 218% | 1.6 mg/kg |  | 12 mg/kg | 125% | 48 mg/kg |  |  |  |  |  |  |  |  |  |  |
| CC/N=C1/C(=O)C2=C(C(O)=C1C)N1C[C@H]3N[C@H]3C1(OC)[C@H]2COC(N)=O (stereo not given in full) | 12.8 mg/kg | 0.35 | 32 | 322% | 250% | 0.8 mg/kg |  |  |  |  |  |  |  |  |  |  |  |  |  |  |
| COC12[C@@H]3N[C@@H]3CN1C1=C(C(=O)/C(=N/CCN)C(C)=C1O)[C@@H]2COC(N)=O (stereo not given in full) | 3.3 mg/kg | -0.84 | 8 | 156% | 178% | 0.4 mg/kg |  |  |  |  |  |  |  |  |  |  |  |  |  |  |
| COCC/N=C1/C(=O)C2=C(C(O)=C1C)N1C[C@H]3N[C@H]3C1(OC)[C@H]2COC(N)=O (stereo not given in full) | 12.8 mg/kg | -0.12 | 16 | 268% | 205% | 0.8 mg/kg | -57% | 6 mg/kg | 143% | 12 mg/kg | 190% | -2 g | -0.4 g | -1.7 g |  |  |  |  |  |  |
| COC12[C@@H]3N[C@@H]3CN1C1=C(C(=O)C(NCCC#N)=C(C)C1=O)[C@@H]2COC(N)=O (stereo not given in full) | 6.4 mg/kg | -0.49 | 16 | 268% | 232% | 0.4 mg/kg | -40% | 3 mg/kg | 130% | 12 mg/kg |  |  |  |  |  |  |  |  |  |  |
| COC12[C@@H]3N[C@@H]3CN1C1=C(C(=O)C(NCCN(C)C)=C(C)C1=O)[C@@H]2COC(N)=O (stereo not given in full) | 12.8 mg/kg |  | 32 | 161% | 233% | 0.4 mg/kg |  | 6 mg/kg | 136% | 12 mg/kg |  |  |  |  |  |  |  |  |  |  |
| COC12[C@@H]3N[C@@H]3CN1C1=C(C(=O)C(N[C@@H]3CC3c3ccccc3)=C(C)C1=O)[C@@H]2COC(N)=O (stereo not given in full) | 25.6 mg/kg |  | 16 | 233% | 200% | 1.6 mg/kg |  |  |  |  |  |  |  |  |  |  |  |  |  |  |
| CO[C@@]12[C@H](COC(N)=O)C3=C(C(=O)C(C)=C(N)C3=O)N1C[C@@H]1N[C@@H]12 [MITOMYCIN] | 3.2 mg/kg |  | 16 |  | 161% |  | -42% | 3 mg/kg | 124% | 3 mg/kg |  | -2.2 g | -1.1 g |  |  | 190% | 0 | 0 | 160% and 127% | -0.7 g |

— ChEMBL document CHEMBL1122307, “Mitomycin C and porfiromycin analogues with substituted ethylamines at position 7” (J Med Chem, 1983)
